Values after ≈ are worked out from the molar mass of the structure shown. Active and inactive are the calls of the source. No cut-off for these calls is given here.

Series [1] relates to Escherichia coli. Kind of series: Antibiotic activity against Escherichia coli DH5alpha assessed as growth inhibition after 2 days by optical microscopy. The class given is functional. The note with it: DH5[alpha], 48 h.
In series [2] the test system is Staphylococcus aureus. Kind of series: Antibiotic activity against Staphylococcus aureus assessed as growth inhibition after 2 days by optical microscopy. The note with it: 48 h. The format is functional.
The test system of series [3] is Vero. Kind of series: (§1) Cytotoxicity against african green monkey Vero cells assessed as reduction in cell viability after 24 hrs by MTT assay. As to conditions: chlorocebus sabaeus, vero, 24 h. The format is cell-based. In a few lines: (§2)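 Vero or MRC-5 cells kept in DMEM with 10% heat-inactivated calf serum, 37 °C, 5% CO₂; compound-treated cells given MTT for 3 h at 37 °C, then DMSO 10 min, absorbance at 570 nm; cytotoxicity % = 100 − (sample OD/untreated OD) × 100; TD50/TD90 = dose cutting viability 50% or 90%.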
A general note: Tetrazolium dyes change colour on reduction, which living cells bring about.

Series [4] can be described thus: as §1. As to conditions: chlorocebus sabaeus, Vero cells; read-out: TD50. The class given is cell-based. In a few lines:
as §2

For series [5], the system named is MRC5. Kind of series: (§3) Cytotoxicity against human MRC5 cells assessed as reduction in cell viability after 24 hrs by MTT assay. As to conditions: mrc5, 24 h. The format is cell-based. In a few lines:
as §2

Series [6] can be described thus: as §3. The class given is cell-based. The note with it: MRC5 cells, read-out: TD50. In a few lines: as §2
Series [7] relates to Staphylococcus aureus. Nature of the series: Antibiotic activity against Staphylococcus aureus assessed as growth inhibition after compound washout by optical microscopy. The class given is functional.
A short description of series [8]: Therapeutic index, ratio of TD90 for human MRC5 cells to MBC for Staphylococcus aureus. The class given is cell-based. As to conditions: read-out: TI. In a few lines:
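Therapeutic index calculated as MRC-5 TD90 (MTT assay) divided by MBC measured after washout regrowth test.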

Series [9] has as its system Staphylococcus aureus. Nature of the series: Antibiotic activity against Staphylococcus aureus assessed as ballooning of cocci at 1 to 4 times MIC concentration by phase-contrast microscopy. The class given is functional, organism-based.

With `CCCCCCCCCOc1ccc(F)c(C2=NCCO2)c1F`, the minimal inhibitory concentration (MIC) in [1] and in [2] was greater than 100 mg/L throughout.

For `CCCCCCCCCOc1ccc(F)c(C(=O)NCCNC(=O)c2c(F)ccc(OCCCCCCCCC)c2F)c1F`, the MIC in series [1] and in [2] was greater than 100 mg/L throughout.

`NC(=O)c1c(F)ccc(OCCCCOCC(O)CO)c1F` (stereo not given): the minimum inhibitory concentration (MIC) in [1] and in series [2] was greater than 100 mg/L throughout.

Turning to `CCCCCCCCCOc1ccc(F)c(C(=O)NCCN)c1F`, the figures for the TD90 in series [3] and in series [5] were 120 µg/mL and 80 µg/mL, respectively. In addition, the CC50 at 24 h is 60 mg/L (≈ 175 µM) in series [4] and 35 mg/L (≈ 102 µM) in series [6]. Besides, the MIC turned out to be 20 mg/L (≈ 58.4 µM) in series [1] and 10 mg/L (≈ 29.2 µM) in [2].

Regarding `CCCCCCCCCOc1ccc(F)c(C#N)c1F`, the minimal inhibitory concentration (MIC) in series [1] and in series [2] was greater than 100 mg/L throughout.

With `NC(=O)c1c(F)ccc(OC[C@H]2COc3ccc(Cl)cc3O2)c1F`, the MBC in [7] is 2.5 mg/L (≈ 7.03 µM). In addition, the TD90 in [3] is greater than 200 µg/mL; in series [5], greater than 800 µg/mL. Moreover, the CC50 at 24 h in [4] was greater than 200 mg/L; in series [6], 400 mg/L (≈ 1120 µM). Further, the selectivity ratio in series [8] is greater than 320. In addition, the minimal inhibitory concentration (MIC) in series [1] was greater than 100 mg/L; in series [2], 1 mg/L (≈ 2.81 µM).

As to `NC(=O)c1c(F)ccc(OCC2COc3cc(Cl)ccc3O2)c1F` (racemic), the MBC in series [7] is 2.5 mg/L (≈ 7.03 µM). In addition, the TD90 in series [3] and in series [5] was 800 µg/mL in each case. The CC50 at 24 h in series [4] stood at 550 mg/L (≈ 1550 µM); in series [6], 650 mg/L (≈ 1830 µM). The selectivity ratio in [8] turned out to be 320. The results for the MIC in series [1] and in series [2] were greater than 100 mg/L and 1 mg/L (≈ 2.81 µM), respectively.

Regarding `NC(=O)c1c(F)ccc(OC[C@@H]2COc3ccc(Cl)cc3O2)c1F`, the minimum bactericidal concentration (MBC) in series [7] turned out to be 0.5 mg/L (≈ 1.41 µM). Moreover, the TD90 in [3] was greater than 200 µg/mL; in [5], greater than 800 µg/mL. The CC50 at 24 h is greater than 200 mg/L in series [4] and 600 mg/L (≈ 1690 µM) in [6]. The selectivity ratio in series [8] was greater than 1600. Besides, the values for the MIC in series [1] and in series [2] were greater than 100 mg/L and 0.25 mg/L (≈ 0.703 µM), respectively.

Take `CCCCCCCCCOc1ccc(F)c(C(N)=O)c1F`: the minimum bactericidal concentration (MBC) in [7] turned out to be 0.25 mg/L (≈ 0.835 µM). For the same compound, the TD90 in series [3] and in [5] was greater than 200 µg/mL in each case. Moreover, the CC50 at 24 h in [4] turned out to be 90 mg/L (≈ 301 µM); in series [6], 100 mg/L (≈ 334 µM). Moreover, the selectivity ratio in [8] was greater than 800. Moreover, the values for the minimum inhibitory concentration (MIC) in series [1] and in series [2] were greater than 100 mg/L and 0.1 mg/L (≈ 0.334 µM), respectively.

As for `NCCNC(=O)c1c(F)ccc(OCC2COc3ccccc3O2)c1F` (stereo not given), the MBC in series [7] came to 40 mg/L (≈ 110 µM). The results for the minimum inhibitory concentration (MIC) in series [1] and in series [2] were greater than 100 mg/L and 20 mg/L (≈ 54.9 µM), respectively.

For `NCC(O)COCCCCOc1ccc(F)c(C(N)=O)c1F` (racemic), the MIC in series [1] and in series [2] was greater than 100 mg/L in each case.

For `CCCCCCCCCOc1ccc(F)c(C(=O)NCCO)c1F`, the minimum inhibitory concentration (MIC) in series [1] and in series [2] was greater than 100 mg/L each time.

For `NC(=O)c1c(F)ccc(OCC2COc3ccc(Cl)cc3O2)c1F` (racemic), the minimal bactericidal concentration (MBC) in [7] was determined as 0.5 mg/L (≈ 1.41 µM). For the same compound, the TD90 in [3] and in [5] was greater than 800 µg/mL in each case. Besides, the CC50 at 24 h in [4] is 450 mg/L (≈ 1270 µM); in [6], 500 mg/L (≈ 1410 µM). Moreover, in series [8], the selectivity ratio is greater than 1600. Also, the minimal inhibitory concentration (MIC) was greater than 100 mg/L in series [1] and 0.5 mg/L (≈ 1.41 µM) in series [2]. The result in series [9] was Active.

For the compound `NC(=O)c1c(F)ccc(OCC2COc3ccccc3O2)c1F` (racemic), in series [7], the MBC worked out at 80 mg/L (≈ 249 µM). For the same compound, the values for the minimal inhibitory concentration (MIC) in series [1] and in [2] were greater than 100 mg/L and 5 mg/L (≈ 15.6 µM), respectively.

For orientation: MIC means the lowest concentration that inhibits growth of the organism. For orientation: MBC means the lowest tested concentration that kills the bacteria rather than only halting them.

The record behind these values is ChEMBL document CHEMBL3352283, “Benzodioxane-benzamides as new bacterial cell division inhibitors” (Eur J Med Chem, 2015).
